# Test results from ChEMBL document CHEMBL4321805, “A Conformational Restriction Strategy for the Identification of a Highly Selective Pyrimido-pyrrolo-oxazine mTOR Inhibitor” (J Med Chem, 2019).
# What was measured:
# [1] = AUC (0 to 8 hrs) in Sprague-Dawley rat brain at 5 mg/kg, po by UHPLC-MS analysis; assay type: ADME, organism-based; set-up: time < 8 hr, dose 5 mg/kg, route oral; details: in vivo
# Outline: (§1)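 Male Sprague Dawley rats (8 weeks old at delivery), single oral dose of 5 mg/kg, formulation at pH 3. Three rats per time point (30 min, 2, 4, 8 h) under isoflurane; heart-puncture blood into lithium-heparin, then brain collected. Plasma and tissue stored at −80 °C. Samples precipitated with acetonitrile containing diazepam internal standard, then LC–MS.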
# [2] = AUC (0 to 8 hrs) in Sprague-Dawley rat plasma at 5 mg/kg, po by UHPLC-MS analysis; assay type: ADME, organism-based; set-up: time < 8 hr, dose 5 mg/kg, route oral; outline: as §1
# [3] = Stability in CD-1 mouse hepatocytes assessed as parent compound remaining at 5 uM after 3 hrs by LC-MS analysis; assay type: ADME, cell-based, Hepatocyte; details: read-out: Stability
# Outline: (§2)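 Cryopreserved hepatocytes in suspension (200 000 cells/well) in Williams medium E with 2 mM L-glutamine and 25 mM HEPES. Test item at a final 5 μM (0.5% DMSO). Sampled at 0, 15, 60, 90 and 180 min. Precipitated with ACN, then LC–MS. Controls: 7-ethoxycoumarin and hepatocyte-free medium; n = 2.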
# [4] = Stability in Beagle dog hepatocytes assessed as parent compound remaining at 5 uM after 3 hrs by LC-MS analysis; assay type: ADME, cell-based, Canis lupus familiaris, Hepatocyte; details: read-out: Stability; outline: as §2
# [5] = Stability in Sprague-Dawley rat hepatocytes assessed as parent compound remaining at 5 uM after 3 hrs by LC-MS analysis; assay type: ADME, cell-based, Hepatocyte; details: read-out: Stability; outline: as §2
AUC [1] [ng·h/g],AUC(0-t) at 8 h [2] [ng·h/mL],"remaining at 3 h, 5 µM [3] [%]","remaining at 3 h, 5 µM [4] [%]","remaining at 3 h, 5 µM [5] [%]",Compound
104,5730,–,–,–,C[C@@H]1COCCN1c1nc(-c2cnc(N)cn2)nc2c1C[C@@H]1COCCN21
–,–,81.2,93,93.6,C[C@@H]1COCCN1c1nc(-c2cnc(N)nc2)nc2c1C[C@@H]1COCCN21
